Reference: ChEMBL document CHEMBL2021913, “Synthesis and biological evaluation of some novel thiazole substituted benzotriazole derivatives” (2012)
≈ marks a conversion by molar mass, not a printed value. Calls of active or inactive are those of the source. No cut-off for these calls is given here.

Key:
Assay type in all cases: functional
Staphylococcus aureus [1] = assay: Antimicrobial activity against Staphylococcus aureus 2079 at 35 degC after 18 to 24 hrs by NCCLS method based antimicrobial assay; conditions: for MBC: read-out: MBC99.9
Candida albicans [2] = assay: Ratio of MFC99.9 to MIC90 for Candida albicans 3471 at 35 degC after 48 hrs by CLSI method based antimicrobial assay
In short: (§1)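 Broth microdilution following CLSI guidelines over 256 to 1 µg/mL. MIC90 is the lowest concentration completely inhibiting growth. For MFC, 0.1 mL from each tube spread on agar and CFU counted after 48 h at 35 °C; MFC is lowest concentration killing 99.9% of inoculum. MFC/MIC ratio calculated: […], ≤4 as fungicidal.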

Pseudomonas aeruginosa [3] = assay: Antimicrobial activity against Pseudomonas aeruginosa 2036 at 35 degC after 18 to 24 hrs by NCCLS method based antimicrobial assay; conditions: for MBC: read-out: MBC99.9
Bacillus subtilis [4] = assay: Antimicrobial activity against Bacillus subtilis 2250 at 35 degC after 18 to 24 hrs by NCCLS method based antimicrobial assay; conditions: for MBC: read-out: MBC99.9
Aspergillus niger [5] = assay: Antimicrobial activity against Aspergillus niger 545 at 35 degC after 48 hrs by CLSI method based antimicrobial assay; conditions: for MFC: read-out: MFC99.9; in short: as §1
Candida albicans [6] = assay: Antimicrobial activity against Candida albicans 3471 at 128 ug/disc at 37 degC after 24 to 72 hrs by agar-well diffusion assay; conditions: for zone of inhibition at 128 µg/disc: read-out: DIZ
In short: (§2)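 Potato dextrose agar base plates overlaid with seeded agar cooled to 40 °C and inoculated with spores from 10-day cultures, final 1 × 10⁶ spores/mL. Compounds dissolved in DMSO at 128 µg/mL and applied on 6 mm filter-paper discs placed on chilled seeded medium. Nystatin positive control, DMSO negative control. Incubation 24–72 h at 37 °C. Inhibition zone diameter read by vernier caliper.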

Aspergillus niger [7] = assay: Ratio of MFC99.9 to MIC90 for Aspergillus niger 545 at 35 degC after 48 hrs by CLSI method based antimicrobial assay; in short: as §1
Pseudomonas aeruginosa [8] = assay: Antimicrobial activity against Pseudomonas aeruginosa 2036 at 128 ug/disc at 35 degC after 24 hrs by agar-well diffusion assay; conditions: for zone of inhibition at 128 µg/disc: Pseudomonas aeruginosa, 2036, 24 h, read-out: DIZ
In short: (§3)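 Agar-well diffusion: 24 h bacterial cultures adjusted to 0.5 McFarland (1.5 × 10⁸ CFU/mL) and mixed into molten Mueller-Hinton agar before pouring. 6 mm wells punched and each filled with 50 µL of compound stock or control. Plates incubated 35 °C for 24 h. Zone of growth inhibition diameter measured with vernier caliper.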

Escherichia coli [9] = assay: Antimicrobial activity against Escherichia coli 2109 at 128 ug/disc at 35 degC after 24 hrs by agar-well diffusion assay; conditions: for zone of inhibition at 128 µg/disc: Escherichia coli, 2109, 24 h, read-out: DIZ; in short: as §3
Bacillus subtilis [10] = assay: Antimicrobial activity against Bacillus subtilis 2250 at 128 ug/disc at 35 degC after 24 hrs by agar-well diffusion assay; conditions: for zone of inhibition at 128 µg/disc: Bacillus subtilis, 2250, 24 h, read-out: DIZ; in short: as §3
Candida albicans [11] = assay: Antimicrobial activity against Candida albicans 3471 at 35 degC after 48 hrs by CLSI method based antimicrobial assay; conditions: for MFC: read-out: MFC99.9; in short: as §1
Escherichia coli [12] = assay: Antimicrobial activity against Escherichia coli 2109 at 35 degC after 18 to 24 hrs by NCCLS method based antimicrobial assay; conditions: for MBC: read-out: MBC99.9
Aspergillus niger [13] = assay: Antimicrobial activity against Aspergillus niger 545 at 128 ug/disc at 37 degC after 24 to 72 hrs by agar-well diffusion assay; conditions: for zone of inhibition at 128 µg/disc: read-out: DIZ; for diameter of the inhibition zone (DIZ): in the assay text read “disc diffusion assay” for “agar-well diffusion assay”; in short: as §2
Staphylococcus aureus [14] = assay: Antimicrobial activity against Staphylococcus aureus 2079 at 128 ug/disc at 35 degC after 24 hrs by agar-well diffusion assay; conditions: for zone of inhibition at 128 µg/disc: Staphylococcus aureus, 2079, 24 h, read-out: DIZ; in short: as §3

Compound | MIC (Staphylococcus aureus [1]) | Ratio (Candida albicans [2]) | MIC (Pseudomonas aeruginosa [3]) | MBC99.9 (Bacillus subtilis [4]) | MIC (Bacillus subtilis [4]) | MIC (Aspergillus niger [5]; Aspergillus niger, 545, 48 h) [µg/mL] | MFC (Aspergillus niger [5]; Aspergillus niger, 545, 48 h) [µg/mL] | zone of inhibition at 128 µg/disc (Candida albicans [6]) [mm] | Ratio (Aspergillus niger [7]) | diameter of the inhibition zone (DIZ) (Bacillus subtilis [10]) | MIC (Candida albicans [11]; Candida albicans, 3471, 48 h) [µg/mL] | MFC (Candida albicans [11]; Candida albicans, 3471, 48 h) [µg/mL] | MIC (Escherichia coli [12]) | zone of inhibition at 128 µg/disc (Aspergillus niger [13]) [mm] | MBC99.9 (Staphylococcus aureus [1]) | diameter of the inhibition zone (DIZ) (Staphylococcus aureus [14]) | MBC (Pseudomonas aeruginosa [3]) [µg/mL] | zone of inhibition at 128 µg/disc (Pseudomonas aeruginosa [8]) [mm] | zone of inhibition at 128 µg/disc (Escherichia coli [9]) [mm] | MBC (Escherichia coli [12]) [µg/mL] | also measured
Fc1ccc(-c2csc(N/N=C(/Cn3nnc4ccccc43)c3cc(C(F)(F)F)cc(C(F)(F)F)c3)n2)cc1 | 32 µg/mL (≈ 56.7 µM) | 4 | inactive | inactive | inactive | 32 (≈ 56.7 µM) | 64 (≈ 113 µM) | 18.4 | 2 | inactive | 32 (≈ 56.7 µM) | 128 (≈ 227 µM) | inactive | 16.8 | – | – | – | – | – | – | MBC (Staphylococcus aureus [1]): 64 µg/mL (≈ 113 µM); MBC99.9 (Pseudomonas aeruginosa [3]): inactive; diameter of the inhibition zone (DIZ) (Pseudomonas aeruginosa [8]): inactive; diameter of the inhibition zone (DIZ) (Escherichia coli [9]): inactive; MBC99.9 (Escherichia coli [12]): inactive; zone of inhibition at 128 µg/disc (Staphylococcus aureus [14]): 24.3 mm
O=[N+]([O-])c1ccc(-c2csc(N/N=C(/Cn3nnc4ccccc43)c3ccc(F)cc3)n2)cc1 | inactive | 2 | inactive | – | 128 µg/mL (≈ 270 µM) | 32 (≈ 67.6 µM) | 128 (≈ 270 µM) | 18.7 | 4 | – | 32 (≈ 67.6 µM) | 64 (≈ 135 µM) | inactive | 16.2 | inactive | inactive | – | – | – | – | MBC99.9 (Pseudomonas aeruginosa [3]): inactive; MBC (Bacillus subtilis [4]): 256 µg/mL (≈ 541 µM); diameter of the inhibition zone (DIZ) (Pseudomonas aeruginosa [8]): inactive; diameter of the inhibition zone (DIZ) (Escherichia coli [9]): inactive; zone of inhibition at 128 µg/disc (Bacillus subtilis [10]): 14.9 mm; MBC99.9 (Escherichia coli [12]): inactive
Fc1ccc(/C(Cn2nnc3ccccc32)=N\Nc2nc(-c3ccc(F)cc3)cs2)cc1 | 64 µg/mL (≈ 143 µM) | 2 | 128 µg/mL (≈ 287 µM) | – | 64 µg/mL (≈ 143 µM) | 16 (≈ 35.8 µM) | 64 (≈ 143 µM) | 21.1 | 4 | – | 16 (≈ 35.8 µM) | 32 (≈ 71.7 µM) | 128 µg/mL (≈ 287 µM) | 19.1 | – | – | 256 (≈ 573 µM) | 11.8 | 15 | 128 (≈ 287 µM) | MBC (Staphylococcus aureus [1]): 128 µg/mL (≈ 287 µM); MBC (Bacillus subtilis [4]): 128 µg/mL (≈ 287 µM); zone of inhibition at 128 µg/disc (Staphylococcus aureus [14]): 20.1 mm
Fc1ccc(-c2csc(N/N=C(/Cn3nnc4ccccc43)c3ccc(Br)cc3)n2)cc1 | inactive | 4 | 32 µg/mL (≈ 63.1 µM) | inactive | inactive | 32 (≈ 63.1 µM) | 64 (≈ 126 µM) | 16.8 | 2 | inactive | 32 (≈ 63.1 µM) | 128 (≈ 252 µM) | 128 µg/mL (≈ 252 µM) | 17.6 | inactive | inactive | 64 (≈ 126 µM) | 19.8 | 18.7 | 128 (≈ 252 µM) | –
Fc1ccc(/C(Cn2nnc3ccccc32)=N\Nc2nc(-c3ccc(Cl)cc3)cs2)cc1 | 32 µg/mL (≈ 69.1 µM) | 4 | 64 µg/mL (≈ 138 µM) | inactive | inactive | 16 (≈ 34.6 µM) | 16 (≈ 34.6 µM) | 20.2 | 1 | inactive | 16 (≈ 34.6 µM) | 64 (≈ 138 µM) | inactive | 21.4 | – | – | 64 (≈ 138 µM) | 19.1 | – | – | MBC (Staphylococcus aureus [1]): 32 µg/mL (≈ 69.1 µM); MBC99.9 (Escherichia coli [12]): inactive; zone of inhibition at 128 µg/disc (Staphylococcus aureus [14]): 25.9 mm
Clc1ccc(-c2csc(N/N=C(/Cn3nnc4ccccc43)c3ccc(Br)cc3)n2)cc1 | inactive | – | 16 µg/mL (≈ 30.5 µM) | inactive | inactive | 64 (≈ 122 µM) | 128 (≈ 244 µM) | – | 2 | inactive | – | – | 64 µg/mL (≈ 122 µM) | 15.2 | inactive | inactive | 32 (≈ 61.1 µM) | 21.2 | 21.8 | 128 (≈ 244 µM) | diameter of the inhibition zone (DIZ) (Candida albicans [6]): inactive; MFC99.9 (Candida albicans [11]): inactive; MIC (Candida albicans [11]): inactive
FC(F)(F)c1cc(/C(Cn2nnc3ccccc32)=N\Nc2nc(-c3ccc(Cl)cc3)cs2)cc(C(F)(F)F)c1 | inactive | – | inactive | inactive | inactive | 16 (≈ 27.5 µM) | 64 (≈ 110 µM) | – | 4 | inactive | – | – | 128 µg/mL (≈ 220 µM) | 19.7 | inactive | inactive | – | – | 18.7 | 256 (≈ 441 µM) | MBC99.9 (Pseudomonas aeruginosa [3]): inactive; diameter of the inhibition zone (DIZ) (Candida albicans [6]): inactive; diameter of the inhibition zone (DIZ) (Pseudomonas aeruginosa [8]): inactive; MFC99.9 (Candida albicans [11]): inactive; MIC (Candida albicans [11]): inactive
NYSTATIN | – | 2 | – | – | – | – | – | – | 2 | – | – | – | – | – | – | – | – | – | – | – | MFC99.9 (Aspergillus niger [5]): 32 µg/mL; MIC (Aspergillus niger [5]): 16 µg/mL; MFC99.9 (Candida albicans [11]): 32 µg/mL; MIC (Candida albicans [11]): 16 µg/mL
O=[N+]([O-])c1ccc(/C(Cn2nnc3ccccc32)=N\Nc2nc(-c3ccc([N+](=O)[O-])cc3)cs2)cc1 | inactive | 2 | inactive | inactive | inactive | – | – | 14.3 | – | inactive | 64 (≈ 128 µM) | 128 (≈ 256 µM) | 128 µg/mL (≈ 256 µM) | – | inactive | inactive | – | – | 17.5 | 256 (≈ 511 µM) | MBC99.9 (Pseudomonas aeruginosa [3]): inactive; MFC99.9 (Aspergillus niger [5]): inactive; MIC (Aspergillus niger [5]): inactive; diameter of the inhibition zone (DIZ) (Pseudomonas aeruginosa [8]): inactive; diameter of the inhibition zone (DIZ) (Aspergillus niger [13]): inactive
O=[N+]([O-])c1ccc(-c2csc(N/N=C(/Cn3nnc4ccccc43)c3ccc(Cl)cc3)n2)cc1 | inactive | – | 64 µg/mL (≈ 131 µM) | inactive | inactive | 128 (≈ 261 µM) | 256 (≈ 523 µM) | – | 2 | inactive | – | – | inactive | 13.6 | inactive | inactive | 128 (≈ 261 µM) | 16.4 | – | – | diameter of the inhibition zone (DIZ) (Candida albicans [6]): inactive; diameter of the inhibition zone (DIZ) (Escherichia coli [9]): inactive; MFC99.9 (Candida albicans [11]): inactive; MIC (Candida albicans [11]): inactive; MBC99.9 (Escherichia coli [12]): inactive
FC(F)(F)c1cc(/C(Cn2nnc3ccccc32)=N\Nc2nc(-c3cc(C(F)(F)F)cc(C(F)(F)F)c3)cs2)cc(C(F)(F)F)c1 | inactive | 2 | inactive | inactive | inactive | – | – | 11.7 | – | inactive | 128 (≈ 188 µM) | 256 (≈ 375 µM) | 128 µg/mL (≈ 188 µM) | – | inactive | inactive | – | – | 16.4 | 256 (≈ 375 µM) | MBC99.9 (Pseudomonas aeruginosa [3]): inactive; MFC99.9 (Aspergillus niger [5]): inactive; MIC (Aspergillus niger [5]): inactive; diameter of the inhibition zone (DIZ) (Pseudomonas aeruginosa [8]): inactive; diameter of the inhibition zone (DIZ) (Aspergillus niger [13]): inactive
Clc1ccc(/C(Cn2nnc3ccccc32)=N\Nc2nc(-c3ccc(Cl)cc3)cs2)cc1 | 64 µg/mL (≈ 134 µM) | 2 | 128 µg/mL (≈ 267 µM) | – | 32 µg/mL (≈ 66.8 µM) | 32 (≈ 66.8 µM) | 32 (≈ 66.8 µM) | 21 | 1 | – | 16 (≈ 33.4 µM) | 32 (≈ 66.8 µM) | inactive | 18.2 | – | – | 128 (≈ 267 µM) | 11.3 | – | – | MBC (Staphylococcus aureus [1]): 32 µg/mL (≈ 66.8 µM); MBC (Bacillus subtilis [4]): 64 µg/mL (≈ 134 µM); zone of inhibition at 128 µg/disc (Bacillus subtilis [10]): 25.1 mm; MBC99.9 (Escherichia coli [12]): inactive; zone of inhibition at 128 µg/disc (Staphylococcus aureus [14]): 27.9 mm
